# APJ agonist = activates the human apelin receptor APJ | P35414 | CHO-K1 APJ PathHunter beta-arrestin, luminescence; 0% DMSO wells, 100% apelin | AID 2520 | 330,000 compounds, 0.11% hits | activation, % at 20 µM;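 active means activation more than six SD over the plate average, tested at 20 µM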
#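 assay system = CHO-K1 APJ beta-arrestin complementation cell line | input = cell density 1000 per well | dosing = compound 20 µM once, DMSO 1% | timing = compound 90 min 25 °C, reagent 1 h | measured by = luminescence from split beta-galactosidase complementation, Galacton Star/Emerald II substrate | read-out basis = APJ agonist activity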
# CCR6 antagonist = CCR6 (human) receptor antagonism; P51684; CHO-K1 CCR6 PathHunter beta-arrestin, luminescence, CCL20-stimulated; inhibition, % at 20 µM; 340,000 compounds, 0.49% hits; AID 493098;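 active means compounds whose inhibition of the agonist-driven luminescence signal at 20 µM reaches about 50%, limit read from the data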;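 further: cells stimulated with CCL20 at 14 nM final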
# APJ antagonist = antagonists of human APJ apelin receptor | CHO-K1 APJ beta-arrestin complementation, luminescence | inhibition, % at 20 µM | 330,000 compounds, 0.32% hits | AID 2521;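 active means inhibition above about 40% at 20 µM, limit read from the data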;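 further: cells challenged with 10 nM apelin-13 agonist together with compound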
# H9c2 TAG inh = triacylglycerol accumulation inhibition; AID 651582; H9c2 cells, Nile Red lipid (TAG) fluorescence; cells loaded with 200 µM oleic acid; inhibition, % at 12.5 µM; 230,000 compounds, 0.66% hits;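 active means pattern-corrected inhibition of lipid staining of at least 50% with the nuclear-stain viability signal not falling by more than 50%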
# EBI2 antag = EBI2 (human) antagonism. inhibition, % at 5 µM. AID 651636. EBI2 beta-arrestin recruitment, luminescence, 7a,25-OHC stimulated. 360,000 compounds, 0.81% hits; in the data active means inhibition above about 38%;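 further: enzyme fragment complementation signal reports receptor beta-arrestin coupling in cells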
# Target sequence (P32249 whole entry, looked up, the tested form may be a part): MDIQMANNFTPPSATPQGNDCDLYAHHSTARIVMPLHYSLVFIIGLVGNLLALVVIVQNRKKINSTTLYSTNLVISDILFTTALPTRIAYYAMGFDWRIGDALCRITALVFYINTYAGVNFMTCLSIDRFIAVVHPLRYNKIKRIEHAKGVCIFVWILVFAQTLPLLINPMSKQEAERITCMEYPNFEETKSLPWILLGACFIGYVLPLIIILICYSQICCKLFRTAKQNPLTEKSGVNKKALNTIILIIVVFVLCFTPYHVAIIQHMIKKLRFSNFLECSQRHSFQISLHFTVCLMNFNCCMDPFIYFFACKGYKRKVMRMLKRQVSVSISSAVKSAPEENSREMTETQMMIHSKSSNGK
# CXCR6 inh = CXCR6 (human) receptor inhibition; O00574; CHO-K1 PathHunter CXCR6 beta-arrestin, luminescence; inhibition, % at 20 µM; 360,000 compounds, 0.36% hits; in the data active means inhibition above about 34%, passing the limit was not always enough;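 further: antagonist mode with CXCL16 agonist at 10 nM final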
# APJ antag conf = APJ receptor antagonism confirmation; shares compounds with APJ antagonist; APJ beta-arrestin recruitment, luminescence, antagonist mode; inhibition, % at 20 µM; 950 compounds, 66% hits; in the data active means inhibition above about 50%
# Numbers stand for hits; – = inactive; · = not tested or not shown. An excerpt weighted towards active compounds, which were near 1.9% of everything screened.
SMILES,APJ agonist,CCR6 antagonist,APJ antagonist,H9c2 TAG inh,EBI2 antag,CXCR6 inh,APJ antag conf
Cc1ccc(C(=O)NCC(=O)OCC(=O)c2ccc(C)c([N+](=O)[O-])c2)cc1,–,–,55,·,–,–,60
CCC/C(=N\NC(=O)C1CC1)c1ccc(Br)cc1,–,–,–,–,–,–,·
CC(=O)C(=Cc1ccc(C(=O)O)cc1)C(C)=O,–,–,–,–,–,–,·
COc1cc(/C=C2/SC(=S)N(c3c(C)n(C)n(-c4ccccc4)c3=O)C2=O)ccc1O,–,50.8,52.7,–,–,51.2,92.1
COc1cc(/C=C2\SC(=S)N(N3CCOCC3)C2=O)ccc1O,–,–,50.6,–,–,40.1,70.2
O=[N+]([O-])c1ccc(N=Nc2ncc[nH]2)cc1,–,67.8,41.1,·,–,51.6,88.4
Nc1c(C(=O)NCc2ccco2)c2nc3ccccc3nc2n1CCc1ccc(F)cc1,–,–,55.1,–,–,–,–
O=C(Cc1ccccc1)NCC(=O)OCC(=O)c1ccc(Cl)c([N+](=O)[O-])c1,–,91,89,·,–,48,144
O=C1/C(=C\c2ccc(O)c(O)c2)SC(=S)N1Cc1ccccc1,–,71.0,56.3,·,–,51.8,99.5
COc1cc(/C=C2\SC(=O)N(c3cccc(Cl)c3)C2=O)cc([N+](=O)[O-])c1O,–,68,48,–,–,–,59
CC(C)(C)n1nnnc1C(c1ccccc1)N1CCN(c2ncccn2)CC1 (centres undefined),·,·,·,·,–,–,·
Cc1nc(-n2[nH]c3c(c2=O)CCCC3)[nH]c(=O)c1Cc1ccccc1,–,73.8,50.0,–,–,40.7,80.9
Cc1ccc(OCC(=O)NNC(=O)C2CCN(c3ncnc4sc(C)c(C)c34)CC2)cc1,–,–,–,–,–,–,·
COc1cc(/C=N/NC(=O)c2nnn(-c3nonc3N)c2C)ccc1OCc1ccc(Cl)cc1,·,·,·,–,–,–,·
CCN1CCC[C@H]1CNCCCn1cnc2c(SC)ncnc21,·,·,·,–,–,–,·
CCCS(=O)(=O)N1CCCC(C(=O)Oc2ccc(Cl)cc2)C1 (centres undefined),–,–,–,·,–,–,·
CN(C)c1ccc(/C=C/c2ccc3ccccc3[n+]2C)cc1,–,52.7,64.0,·,–,47.5,88.7
COc1ccc(N2CCOCC2)c(NC(=O)c2ccc3c(c2)OCO3)c1,–,–,51.0,·,–,–,–
O=C(NNC(=O)C12CC3CC(CC(C3)C1)C2)c1cnccn1,–,–,–,·,–,–,·
O=C(O)c1ccc(N=N/C(=N\Nc2ccc(C(=O)O)cc2)c2ccccc2)cc1,–,–,54.9,–,–,–,84.1
COc1cc(/C=C2\SC(=S)N(NC(=O)c3ccccc3OC)C2=O)ccc1O,–,66.0,65.9,·,–,50.2,99.7
N#CC(C#N)=CC1=C2OC(c3ccccc3)=CC(c3ccccc3)=C2CCC1,–,–,40.7,·,–,–,58.8
COc1ccc(OCC(=O)Nc2ccc(S(=O)(=O)N3CCOCC3)cc2)cc1,–,–,–,–,–,–,·
O=C(NCCCc1ccc(F)cc1)C1CCC(=O)N(CCN2CCOCC2)C1 (centres undefined),–,–,–,·,–,–,·
CN(C)c1ncnc2c1ncn2[C@H]1CN(Cc2cccnc2)C[C@@H](CO)O1,·,·,·,–,–,–,·
SMILES,APJ agonist,CCR6 antagonist,APJ antagonist,H9c2 TAG inh,EBI2 antag,CXCR6 inh,APJ antag conf
Cc1ccc(C(=O)COC(=O)CNC(=O)C(c2ccccc2)c2ccccc2)cc1[N+](=O)[O-],–,58,64,–,–,–,67
CCCS(=O)(=O)NC(=O)C1(C)CCN(C(=O)c2cccc(C)c2C)C1 (centres undefined),·,·,·,–,–,–,·
O=C(Nc1cccc(Cl)c1N1CCCCC1)c1ccc2c(c1)OCCO2,–,–,–,–,–,–,·
COc1cc(C(=O)N2CCN(c3cccc(C)c3C)CC2)cc(OC)c1OC,–,–,49.8,55.7,–,–,–
O=S(=O)(c1cccc(Cl)c1Cl)N1CCCCC1,–,–,40.4,·,–,–,–
Cc1ccc2c(c1)C(=O)C(=O)N2c1ccc(Cl)cc1,–,–,44.6,–,–,–,85.9
O=C(COC(=O)c1ccc(Cl)c([N+](=O)[O-])c1)NC1CCCC1,–,–,–,·,–,–,·
c1ccc(Cn2nnnc2C(c2ccccc2)N2CCN(c3nc4ccccc4s3)CC2)cc1 (centres undefined),–,–,–,·,–,–,·
Nc1nn2c(-c3ccccc3)cc(=O)[nH]c2c1N=Nc1ccc(O)cc1,–,–,–,·,–,–,·
CN(C)CCNC(=O)c1ccc2c(c1)N(Cc1ccc(F)cc1)CCS2,–,–,52.4,–,–,–,–
COc1ccccc1N(CC(=O)NCCSCc1ccc(C)cc1)S(=O)(=O)c1ccccc1,–,–,–,–,–,–,·
NNc1nc(-c2ccccc2)cc(-c2ccc(Br)cc2)n1,–,–,72.8,–,–,–,104.6
CN(/N=C/c1cc([N+](=O)[O-])ccc1O)c1ccccc1,–,63.6,41.8,·,–,48.5,62.7
CCCOc1ccc(C2C(=O)N(C3CCCCC3)CC(=O)N2CCCOCC)cc1OC (centres undefined),–,–,–,·,–,–,·
COc1cccc(NC(=O)CSc2nc(O)c(C)c(=O)n2-c2ccc(C)cc2)c1,–,–,–,·,–,–,·
O=[N+]([O-])c1ccc(N2CCN(S(=O)(=O)c3ccccc3)CC2)c2cccnc12,–,52.0,45.8,–,–,–,64.7
COC(=O)c1ccc(S(=O)(=O)c2ccc(Cl)cc2)c(N)c1,–,–,–,·,–,–,·
CC(=O)Nc1ccc(Cc2ccc3[nH]c(=O)cc(C)c3c2)cc1,–,·,43.8,·,·,·,–
O=[N+]([O-])c1cccc(N/N=C/c2cc([N+](=O)[O-])ccc2O)c1,–,–,46.5,·,–,–,–
CCC(c1nnnn1Cc1ccccc1)N1CCN(C/C=C/c2ccccc2)CC1 (centres undefined),·,·,·,·,–,–,·
COc1ccc(CN(C)C(=O)c2cccc(NS(=O)(=O)c3ccccc3)c2)cc1F,–,–,–,·,–,–,·
COCCN(Cc1ccc(OC)cc1)c1c(C)nc2ccc(C(=O)Nc3ccc(NC(C)=O)cc3)cn12,·,·,·,–,–,–,·
CC1=CC(C)(C)Nc2ccc(OC(=O)CN3C(=O)c4cccc5cccc(c45)C3=O)cc21,·,–,·,·,–,–,·
CCOc1cc(/C=C2\SC(=S)N(NS(=O)(=O)c3ccc(C)cc3)C2=O)ccc1O,–,–,40.8,–,–,–,88.3
COc1ccccc1NC(=O)C(C)N(C)Cc1ccc(Cl)s1 (centres undefined),–,–,–,·,–,–,·
Cc1cccn2c(=O)c3cc(C(=O)NC4CCCCC4)c(=N)n(Cc4ccccc4)c3nc12,–,–,51.9,–,–,–,–

# Compound activity deposited in PubChem BioAssay by Sanford-Burnham Center for Chemical Genomics.
